Source: ChEMBL document CHEMBL3872233, “Topical Treatment of Leishmania tropica Infection Using (-)-α-Bisabolol Ointment in a Hamster Model: Effectiveness and Safety Assessment” (J Nat Prod, 2016)

How the values were obtained:
[1] = system: Leishmania tropica; test: (§1) Antileishmanial activity against Leishmania tropica MHOM/MA/1988/LEM1314 promastigotes infected in Syrian hamster assessed as reduction in lesion thickness at 2 mg/kg administered intralesionally once daily on footpad for 3 weeks starting at week 7 post infection measured 1 week post last dose relative to control; assay type: functional, organism-based; design: scale not given: the % may be the effect or the level left
Procedure, shortened: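 L. tropica stationary-phase promastigotes (3 × 10^7 in 50 μL PBS) injected into the left hind footpad. Treatment began at week 7 (+75% footpad thickness) and ran daily for 21 days, n = 10/group. Routes were 50 mg ointment on the lesion (cetyl alcohol/lanolin/petrolatum base), gavage in olive oil, or intralesional meglumine antimoniate 2 mg SbV/kg. Lesion thickness was measured weekly against base-only ointment; sacrifice was 1 week after the last dose.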

[2] = system: Leishmania tropica; test: as §1, with “parasite load in foodpad skin” for “lesion thickness”, “dose by qPCR analysis” for “dose”; assay type: functional, organism-based; design: scale not given: the % may be the effect or the level left
Procedure, shortened: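 Hamsters were infected in the footpad and treated daily for 21 days from week 7 post-infection, n = 10/group, and sacrificed 1 week after the last dose. Footpad skin, liver and spleen DNA was assayed by L. tropica-specific TaqMan qPCR (chromosome 29 target), in triplicate with 50 ng DNA per 25 μL reaction. Load was interpolated from Ct on a calibration curve of promastigote DNA, relative to base-ointment controls.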

Meglumine antimoniate; Glucantime gave an Activity [1] of 3.2% and an Activity [2] of 73%.
